High-throughput results from PubChem BioAssay.
aDG glyco act: increases alpha dystroglycan glycosylation; Pro5-aDG cells, alpha-DG glycosylation AlphaScreen (IIH6); 0% Pro5, 100% B10-LARGE cell signal; activation, % at 10 µM; 360,000 compounds, 0.22% hits; AID 624168;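 active means activation of at least 8% versus controls, or a plate z-score of at least 8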;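 further: Pro5 are CHO cells carrying HIG-tagged alpha-DG that lacks glycosylation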
CHOP inhibitor: CHOP inhibition in unfolded protein response | 220,000 compounds, 3.8% hits | CHO-K1 CHOP-promoter luciferase, tunicamycin-induced, 15-18 h | AID 2732 | inhibition, % at 10 µM;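 active means compounds that reduced the stress-induced luciferase reporter signal by more than about 70% of percent inhibition, limit read from the data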;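 further: 0% = tunicamycin plus vehicle and 100% = wells without tunicamycin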
XBP1 UPR activ: adaptive UPR (XBP1) activation; CHO-XBP1 luciferase reporter, IRE1-XBP1 UPR activation, luminescence; percent of tunicamycin response, DMSO as zero; activation, % at 20 µM; 330,000 compounds, 0.33% hits;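 active means versus positive control, 20 µM dose yields 30% or more activation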;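 further: 100% = tunicamycin at 10 µg/mL and 0% = DMSO only wells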
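Signal: luciferase luminescence; Assay system: CHO-XBP1 luciferase reporter cells; Amount: one thousand reporter cells per well; Dosing: 20 µM single concentration, DMSO 1%; Benchmarks: high control tunicamycin 10 µg/mL final, low control DMSO vehicle only; Schedule: 6 h compound exposure at 37 °C, 5% CO2; Evaluation: percent activation relative to tunicamycin reference.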
GRIN3A LBD mod: modulates the human NR3A ligand-binding domain; NR3A LBD differential scanning fluorimetry, Tm shift; 0% = protein alone, 100% = glycine-bound protein; Tm shift relative to glycine control, % at 25 µM; 340,000 compounds, 2.5% hits;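 active means melting temperature shift of at least 10% of the positive control shift, at one fixed dose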
MPTP inh: permeability transition pore inhibition | isolated mouse mitochondria, Ca2+ swelling absorbance, 30 min | inhibition, % at 10 µM | 360,000 compounds, 1.4% hits;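 active means inhibition of 50% or more, scaled per plate between neutral and stimulator controls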;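 further: 0% = DMSO wells given calcium and 100% = 1 mM EGTA wells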
CHOP UPR activ: activators of apoptotic arm of unfolded protein response (CHOP). CHO-CHOP luciferase reporter, UPR activation, luminescence; percent of tunicamycin response over DMSO baseline. activation, % at 10 µM. 330,000 compounds, 0.34% hits. AID 449763;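 active means at 10 µM dose, activation of 40% or more, normalized to positive control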;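 further: 100% = tunicamycin at 10 µg/mL and 0% = DMSO alone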
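measured by = luciferase luminescence | assay system = CHO-CHOP cells, stable luciferase reporter of PERK-eIF2a-CHOP signalling | amount = 500 reporter cells seeded per well | timing = 6 h compound exposure at 37 °C after overnight seeding | controls = positive tunicamycin 10 µg/mL, negative DMSO alone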
CHOP confirm: confirmation of CHOP induction inhibitors; shares compounds with CHOP inhibitor; CHO-CHOP promoter luciferase reporter, tunicamycin-induced, luminescence; inhibition, % at 10 µM; 2,100 compounds, 45% hits; AID 504437;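 active means mean of three repeat readings of reporter signal inhibition above a set limit, cut at about 70% in these data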;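 further: 0% = tunicamycin plus vehicle and 100% = wells lacking tunicamycin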
XBP1 UPR conf: adaptive UPR (XBP1) activation, confirmed | shares compounds with XBP1 UPR activ | CHO-XBP1 IRE1-XBP1 luciferase reporter, luminescence | activation, % at 20 µM | 1,000 compounds, 63% hits;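 active means reporter signal at least 30% of the positive control's activation in two or more of four replicate wells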;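 further: plate controls were DMSO negative control for no effect and tunicamycin 10 µg/mL positive control for full effect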
MPTP counter: mitochondrial membrane potential, counter-screen | shares compounds with MPTP inh | isolated mitochondria, Rhodamine 123 fluorescence | inhibition, % at 10 µM | 5,000 compounds, 78% hits; in the data active means inhibition above about 22%;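 further: 0% = DMSO vehicle and 100% = positive control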
MPTP abs DR: MPTP inhibition, dose response swelling confirmation; shares compounds with MPTP inh; isolated mitochondria swelling, absorbance; 780 compounds, 58% hits; IC50, µM; in the data active means IC50 below about 20 µM
MPTP cs DR: counter-screen for mitochondrial permeability transition pore inhibitors, dose response | AID 651564 | IC50, µM | shares compounds with MPTP inh | 780 compounds, 49% hits | isolated mitochondria counterscreen, fluorescence read-out; in the data active means IC50 below about 80 µM
* hit, by the source's call; x = not tested or not shown. Compounds with a hit are over-represented: about 5.6% of the library has one in this group of screens.

SMILES	aDG glyco act	CHOP inhibitor	XBP1 UPR activ	GRIN3A LBD mod	MPTP inh	CHOP UPR activ	CHOP confirm	MPTP counter	others
FC(F)Sc1ccc(NC(=S)NCC2CCCCC2)cc1	2	106*	6	31*	103*	4	15	80*
N=C1/C(=C\c2coc3ccccc3c2=O)C(=O)N=C2SC(c3ccncc3)=NN12	0	102*	-2	-1	94*	2	-4	64*
CCCn1c(SCc2nc3sc(C)c(C)c3c(=O)[nH]2)nc2ccccc2c1=O	1	106*	78*	0	7	-2	24	x	XBP1 UPR conf=180*
COc1ccc(O)c(-c2cc(C(F)(F)C(F)F)nc(-c3ccccc3)n2)c1	0	40	3	-4	-2	-2	x	x
NC(=S)N=Nc1c(O)n(Cc2ccc(F)cc2)c2ccccc12	2	17	8	-2	4	-1	x	x
CCN=C1S/C(=C\c2cc(OCC)c(O)cc2Br)C(=O)N1CC	0	108*	x	5	67*	x	37	71*
C[C@H](CO)N1C[C@H](C)[C@@H](CN(C)S(=O)(=O)c2cccs2)Oc2c(NC(=O)CCC(F)(F)F)cccc2C1=O	0	x	2	-2	0	-1	x	x
CC[n+]1c(/C=C2\Sc3ccccc3N2C)ccc2cccc(C)c21	4	104*	x	-3	106*	x	110*	100*
O=C(Nc1cccc(Cl)c1)Nc1ccnc(-c2cccnc2)n1	0	105*	3	10	77*	2	105*	87*
O=C(NCCOc1ccccc1Cl)c1cccc2c1C(=O)c1ccc(Cl)cc1S2(=O)=O	0	x	-1	6	1	3	x	x
O=C(N[C@H]1c2ccccc2C[C@H]1O)[C@H]1O[C@@H](n2ccc(=O)[nH]c2=O)[C@H](O)[C@@H]1O	0	x	x	x	-1	x	x	x
O=C(Nc1cccc(Cl)c1)Nc1cnccn1	0	x	1	-28	0	0	x	x
COCCn1c(N)c(C#N)c2nc3ccccc3nc21	0	18	4	-2	-1	0	x	x
CCCCCCn1c(COc2ccccc2F)nnc1SCC(=O)NC1CCS(=O)(=O)C1 (stereo not given)	0	x	x	-4	1	x	x	x
COc1ccc(NC(=O)CN(C)C(=O)CNC(=O)c2ccc3c(c2)OCO3)cc1	0	x	-3	1	-1	3	x	x
Cc1ccc(C2(c3ccc(C)cc3)CC2C(=O)Nc2ccc([N+](=O)[O-])cc2O)cc1 (stereo not given)	0	107*	4	1	82*	18	78*	47*
N=c1n(Cc2ccccc2)c2ccccc2n1CC(O)COc1ccc(Cl)cc1Cl (stereo not given)	-1	109*	3	-1	74*	24	92*	16
Cc1ccccc1C(=O)NNC(=S)NC(=O)c1ccc(Cl)cc1Cl	0	96*	-1	-13	76*	-1	12	5
O=[N+]([O-])c1ccc(-c2nn(-c3ccccc3)cc2/C=N/n2c(-c3cccs3)n[nH]c2=S)cc1	0	102*	41*	-2	2	14	101*	x	XBP1 UPR conf=29
Cc1cc(/C=N/n2cnnc2)c(C)n1-c1ccc(OCc2ccc(Cl)cc2Cl)cc1	6	108*	-6	-4	108*	-3	114*	101*
C=CCc1cccc(/C=N/NC(=O)CCCNc2ccc(C)cc2)c1O	0	97*	x	12*	54*	x	75*	30*
O=C(NCCOc1nc(N2CCCCC2)nc(N2CCCCC2)n1)Nc1ccccc1	0	63	4	-4	14	-2	x	x
CC(C)Cn1c(N)c(C(=O)COC(=O)CCNS(=O)(=O)c2ccccc2)c(=O)n(C)c1=O	1	x	-5	7	3	-1	x	x
Cc1ccn(CC(=O)N2CCCC(N3CCN(c4cccc(C(F)(F)F)c4)CC3)C2)n1 (stereo not given)	0	x	x	x	0	x	x	x
O=C1NC(=Nc2ccccc2)/C(=C/c2ccco2)S1	0	20	-3	-2	22	1	x	x
SMILES	aDG glyco act	CHOP inhibitor	XBP1 UPR activ	GRIN3A LBD mod	MPTP inh	CHOP UPR activ	CHOP confirm	MPTP counter	others
O=C(Nc1ccc(Cl)cc1)Nc1ccc(N2CCCC2)c(S(=O)(=O)Nc2ccccc2Cl)c1	1	100*	11	32*	98*	16	73*	48*
CC(C)[C@@]1(c2ccc(Cl)cc2)ON(c2ccccc2C(F)(F)F)C1=O	x	x	0	x	x	2	x	x
Cn1c(=O)c(C(=O)Nc2ncccc2O)c(O)c2ccccc21	0	110*	1	-1	74*	0	84*	-8	MPTP abs DR=>100;MPTP cs DR=>80
CCC(C)[C@H]1CNC(=O)C(=O)N1CCc1cccc2ccccc12 (stereo not given in full)	0	x	x	x	0	x	x	x
Cc1cc(/C=N/n2cnnc2)c(C)n1-c1ccc(OCc2ccc(F)cc2)cc1	3	x	4	0	99*	10	111*	93*
CN1CCN(/N=C/c2ccc(N(c3ccccc3)c3ccccc3)cc2)CC1	0	105*	2	-1	81*	0	-17	-15
Cn1ccc(NC(=O)Nc2cccc(C(F)(F)F)c2)n1	0	18	-1	0	-1	1	x	x
O=C(Nc1nnc(-c2ccccc2Cl)o1)c1nc2ccccc2s1	0	99*	-2	-11	96*	4	-9	-9
O=C(Nc1ccccc1)Nc1cc(Cl)cc(Cl)c1	0	111*	0	x	101*	3	68	100*
O=C(Nc1ccc([N+](=O)[O-])cc1)Nc1nc(-c2ccc(Cl)s2)cs1	0	107*	x	416*	91*	x	83*	87*
Cc1ccc2nc(SC(C)C(=O)N3CCOCC3)[nH]c2c1 (stereo not given)	0	1	-4	2	1	4	x	x
